Experimental data published in PMC3217903 (Biochemistry, 2011).

Key:
[1] = IP6 binding to free PH domain, intrinsic tryptophan fluorescence titration; conditions: read-out: KD(IP6); free PH domain 0.5 μM, 25°C, binding buffer plus 10 mM DTT
Method in brief: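 GST-fused PH domain (0.5 μM) titrated with IP6. Intrinsic Trp excitation 284 nm; emission 322 nm (GRP1) or 340 nm (PLCδ1). A parallel control with sodium phosphate at six times the IP6 concentration is subtracted after dilution correction. KD from nonlinear least-squares hyperbolic fit. Triplicate titrations, mean ±1 SD; reported constants average ≥3 independent fits.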

[2] = Stopped-flow association and dissociation kinetics, PM; type: binding
Method in brief: (§1)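 Stopped-flow FRET in binding buffer plus 10 mM DTT, 25°C, on plasma-membrane-mimic vesicles. Association: 0.5 μM PH domain mixed with vesicles (300 μM total lipid, 3 μM accessible PIP); kon from the dominant fast phase of a double-exponential fit. Dissociation: preformed complex mixed with excess IP6 (PI(3,4,5)P3: 10 mM wild type, 20 mM mutants; PI(4,5)P2: 8 mM). KD = koff/kon; ≥3 runs averaged.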

NIH 3T3 cells = test: Live cell imaging of plasma membrane targeting of citrine-coupled PH domains; type: cell-based; conditions: serum-starved NIH 3T3 cells
Method in brief: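 NIH 3T3 fibroblasts grown in DMEM with 10% FBS and transfected with Lipofectamine 2000 (4 μg DNA) with N-terminal citrine–PH fusions. Replated 24–48 h post-transfection, then serum-starved 6 h in DMEM with 0.2% BSA at 37°C. Imaged live by wide-field fluorescence microscopy in HEPES-buffered HBSS, pH 7.4, with 0.01% BSA.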

[3] = Competitive displacement assay; type: binding; conditions: ratio of equilibrium KD values
Method in brief: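 Human GRP1 PH (residues 255–392) or mouse PLCδ1 PH (12–142) GST fusions, made in E. coli BL21. Sonicated vesicles mimic the plasma membrane (PE/PC/PS/PI/SM/CH/dPE/PIPn, 27.5/10.5/21/4.5/4.5/25/5/2 mol%). Sample: 0.5 μM protein, 300 μM total lipid, 3 μM accessible PI(4,5)P2 or PI(3,4,5)P3, pH 7.4 HEPES/KCl buffer plus 10 mM DTT, 25°C. IP6 titrated while FRET decrease is monitored. Protein-free control subtracted. KD(PIPn) calculated from fitted KI(IP6)app and KD(IP6).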

[4] = Stopped-flow association and dissociation kinetics, PM; type: binding; remark: listed apart in the source
Method in brief: as §1

| Molecule | Kd [1] [nM] | kon ([2]; PM(+)PI(4,5)P2, 25°C) | koff ([2]; PM(+)PI(4,5)P2, excess IP6, 25°C) [s⁻¹] | Kd ([2]; read-out: KD (koff/kon), PM(+)PI(4,5)P2, calculated from kinetic constants) [nM] | relocation from plasma membrane to cytoplasm on PI(4,5)P2 hydrolysis (NIH 3T3 cells; 20 μM ionomycin, 2 mM extracellular Ca2+, three minute) | cellular distribution in resting cells (NIH 3T3 cells; citrine fusion) | weaker binding of membrane-bound PI(4,5)P2 than PI(3,4,5)P3 [3] | kon ([4]; PM(+)PI(3,4,5)P3, 25°C) | koff ([4]; PM(+)PI(3,4,5)P3, excess IP6, 25°C) [s⁻¹] | Kd ([4]; read-out: KD (koff/kon), PM(+)PI(3,4,5)P3, calculated from kinetic constants) [nM] |
| --- | --- | --- | --- | --- | --- | --- | --- | --- | --- | --- |
| PLCδ1: PH domain of mouse PLCδ1 (residues 12–142), PI(4,5)P2-specific control (protein, UniProt Q8R3B1 12-142, looked up, fragment, PH domain) GLQDDPDLQALLKGSQLLKVKSSSWRRERFYKLQEDCKTIWQESRKVMRSPESQLFSIEDIQEVRMGHRTEGLEKFARDIPEDRCFSIVFKDQRNTLDLIAPSPADVQHWVQGLRKIIDRSGSMDQRQKLQ | 4000 ± 1000 | 180 ± 10 ×10^6 M^−1 s^−1 | 15 ± 1 | 81 ± 5 | fully relocates | targeted to plasma membrane |  |  |  |  |
| WT: native PH domain of human GRP1 (residues 255–392), GST-fusion purified; citrine fusion in cells (protein, UniProt O43739 255-392, looked up, fragment, PH domain GST or citrine fusion) GNDLTHTFFNPDREGWLLKLGGGRVKTWKRRWFILTDNCLYYFEYTTDKEPRGIIPLENLSIREVEDPRKPNCFELYNPSHKGQVIKACKTEADGRVVEGNHVVYRISAPSPEEKEEWMKSIKASISRDPFYDMLATR | 20000 ± 3000 |  |  |  |  |  | over 200 fold | 14 ± 1 ×10^6 M^−1 s^−1 | 0.79 ± 0.01 | 55 ± 1 |
